Experimental data published in ChEMBL document CHEMBL5724801, “EUbOPEN Chemogenomics Library - Multiplex” (2024).
Several values for one entry are separate records, joined by “and”; a condition that tells them apart may be missing. Identical values can stand only once.

Tested on: U2OS
Assay: Multiplex assay against U2OS
Assay type: toxicity, cell-based
Details: human
Outline: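 Four dyes were applied at seeding to live cells: Hoechst33342, BioTracker Green Microtubule Cytoskeleton Dye, MitoTracker Red and Annexin V Alexa Fluor 680. Imaging after compound addition used a CQ1 microscope at 37°C and 5% CO2. CellPathfinder machine-learning gating then sorted cells into Hoechst high-intensity objects or normal cells, normal cells into healthy, pyknosed or fragmented nuclei, and pyknosed cells into mitotic or apoptotic, with tubulin, mitochondrial-mass and membrane-permeability phenotypes given as per cents of healthy-nucleus cells.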

[1] = 12 h, 1 µM, compound concentration 1 uM
[2] = 12 h, 10 µM, compound concentration 10 uM
[3] = 24 h, 1 µM, compound concentration 1 uM
[4] = 24 h, 10 µM, compound concentration 10 uM
[5] = 48 h, 1 µM, compound concentration 1 uM
[6] = 48 h, 10 µM, compound concentration 10 uM

## O=C(Nc1cc(C(F)(F)F)cc(C(F)(F)F)c1)c1cc(Cl)ccc1O [IMD-0354]
[1]
  Population Apoptotic (%): 56.25% and 45.83%
  Population Fragmented Nuclei (%): 0.73% and 2.45%
  Population Healthy Nuclei (%): 91.46% and 82.82%
  Population Hoechst High Intensity Objects (%): 0.24% and 0.61%
  Population Membrane Permeable-Phenotype (%): 0.27% and 2.22%
  Population Mitochondria Different-Phenotype (%): 0% and 7.41%
  Population Mitotic Cells (%): 43.75% and 54.17%
  Population Normal (%): 99.76% and 99.39%
  Population Pyknosed Nuclei (%): 7.8% and 14.72%
  Population Tubulin-Different-Phenotype (%): 0.27% and 0.74%
  Total Cell Count: 411 and 164
[2]
  Population Apoptotic (%): 45.45% and 65%
  Population Fragmented Nuclei (%): 2.48% and 9.2%
  Population Healthy Nuclei (%): 87.61% and 79.31%
  Population Hoechst High Intensity Objects (%): 0%
  Population Membrane Permeable-Phenotype (%): 0% and 0.72%
  Population Mitochondria Different-Phenotype (%): 0% and 2.9%
  Population Mitotic Cells (%): 54.55% and 35%
  Population Normal (%): 100%
  Population Pyknosed Nuclei (%): 9.91% and 11.49%
  Population Tubulin-Different-Phenotype (%): 0.26% and 0%
  Total Cell Count: 444 and 174
[3]
  Population Apoptotic (%): 40.91% and 57.69%
  Population Fragmented Nuclei (%): 1.32% and 3.81%
  Population Healthy Nuclei (%): 90.38% and 83.81%
  Population Hoechst High Intensity Objects (%): 0%
  Population Membrane Permeable-Phenotype (%): 0.21% and 1.7%
  Population Mitochondria Different-Phenotype (%): 0% and 8.52%
  Population Mitotic Cells (%): 59.09% and 42.31%
  Population Normal (%): 100%
  Population Pyknosed Nuclei (%): 8.3% and 12.38%
  Population Tubulin-Different-Phenotype (%): 0.42% and 0.57%
  Total Cell Count: 530 and 210
[4]
  Population Apoptotic (%): 60.24% and 73.33%
  Population Fragmented Nuclei (%): 1.8% and 8.77%
  Population Healthy Nuclei (%): 79.5% and 73.68%
  Population Hoechst High Intensity Objects (%): 0%
  Population Membrane Permeable-Phenotype (%): 2.55% and 1.59%
  Population Mitochondria Different-Phenotype (%): 0% and 0.79%
  Population Mitotic Cells (%): 39.76% and 26.67%
  Population Normal (%): 100%
  Population Pyknosed Nuclei (%): 18.69% and 17.54%
  Population Tubulin-Different-Phenotype (%): 3.4% and 0%
  Total Cell Count: 444 and 171
[5]
  Population Apoptotic (%): 46.15% and 44.44%
  Population Fragmented Nuclei (%): 2.37% and 2.99%
  Population Healthy Nuclei (%): 91.15% and 83.53%
  Population Hoechst High Intensity Objects (%): 0%
  Population Membrane Permeable-Phenotype (%): 0.68% and 0.36%
  Population Mitochondria Different-Phenotype (%): 0.14% and 3.58%
  Population Mitotic Cells (%): 53.85% and 55.56%
  Population Normal (%): 100%
  Population Pyknosed Nuclei (%): 6.48% and 13.47%
  Population Tubulin-Different-Phenotype (%): 1.23% and 0.36%
  Total Cell Count: 802 and 334
[6]
  Population Apoptotic (%): 62.57% and 80.82%
  Population Healthy Nuclei (%): 51.4% and 35.44%
  Population Hoechst High Intensity Objects (%): 0% and 0.63%
  Population Membrane Permeable-Phenotype (%): 13.86% and 7.14%
  Population Mitochondria Different-Phenotype (%): 1.49% and 1.79%
  Population Mitotic Cells (%): 37.43% and 19.18%
  Population Normal (%): 100% and 99.37%
  Population Pyknosed Nuclei (%): 45.55% and 46.2%
  Population Tubulin-Different-Phenotype (%): 11.39% and 8.93%
  Total Cell Count: 393 and 159

## Cc1ccc(F)cc1C(=O)Nc1ccc(C(=O)N2Cc3cccn3Cc3ccccc32)c(Cl)c1 [LIXIVAPTAN]
[1]
  Population Apoptotic (%): 69% and 84%
  Population Healthy Nuclei (%): 55% and 82%
  Population Hoechst High Intensity Objects (%): 3%
  Population Membrane Permeable-Phenotype (%): 9% and 14%
  Population Mitochondria Different-Phenotype (%): 9% and 10%
  Population Mitotic Cells (%): 30% and 15%
  Population Normal (%): 96%
  Population Pyknosed Nuclei (%): 11% and 8%
  Population Tubulin-Different-Phenotype (%): 7% and 11%
  Total Cell Count: 230 and 150
[2]
  Population Apoptotic (%): 59% and 47%
  Population Fragmented Nuclei (%): 34% and 13%
  Population Healthy Nuclei (%): 49% and 69%
  Population Hoechst High Intensity Objects (%): 5%
  Population Membrane Permeable-Phenotype (%): 79% and 63%
  Population Mitochondria Different-Phenotype (%): 42% and 55%
  Population Mitotic Cells (%): 40% and 52%
  Population Normal (%): 94%
  Population Pyknosed Nuclei (%): 16%
  Population Tubulin-Different-Phenotype (%): 85% and 77%
  Total Cell Count: 203 and 119
[3]
  Population Apoptotic (%): 86% and 57%
  Population Fragmented Nuclei (%): 26% and 14%
  Population Healthy Nuclei (%): 64% and 81%
  Population Hoechst High Intensity Objects (%): 1% and 4%
  Population Membrane Permeable-Phenotype (%): 9% and 11%
  Population Mitochondria Different-Phenotype (%): 9% and 13%
  Population Normal (%): 98% and 95%
  Population Pyknosed Nuclei (%): 8% and 4%
  Population Tubulin-Different-Phenotype (%): 4% and 7%
  Total Cell Count: 257 and 171
[4]
  Population Apoptotic (%): 59% and 66%
  Population Fragmented Nuclei (%): 30% and 14%
  Population Healthy Nuclei (%): 50% and 67%
  Population Hoechst High Intensity Objects (%): 4%
  Population Membrane Permeable-Phenotype (%): 65% and 54%
  Population Mitochondria Different-Phenotype (%): 63% and 67%
  Population Mitotic Cells (%): 40% and 33%
  Population Normal (%): 95%
  Population Pyknosed Nuclei (%): 18%
  Population Tubulin-Different-Phenotype (%): 75% and 66%
  Total Cell Count: 207 and 119
[5]
  Population Apoptotic (%): 87% and 95%
  Population Fragmented Nuclei (%): 24% and 10%
  Population Healthy Nuclei (%): 64% and 79%
  Population Hoechst High Intensity Objects (%): 1% and 3%
  Population Membrane Permeable-Phenotype (%): 9% and 13%
  Population Mitochondria Different-Phenotype (%): 6% and 11%
  Population Mitotic Cells (%): 12% and 5%
  Population Normal (%): 98% and 96%
  Population Pyknosed Nuclei (%): 11% and 10%
  Population Tubulin-Different-Phenotype (%): 5%
  Total Cell Count: 378 and 206
[6]
  Population Apoptotic (%): 75% and 92%
  Population Fragmented Nuclei (%): 32% and 18%
  Population Healthy Nuclei (%): 37% and 58%
  Population Hoechst High Intensity Objects (%): 5% and 12%
  Population Membrane Permeable-Phenotype (%): 49% and 60%
  Population Mitochondria Different-Phenotype (%): 40% and 52%
  Population Normal (%): 94% and 87%
  Population Pyknosed Nuclei (%): 29% and 23%
  Population Tubulin-Different-Phenotype (%): 44% and 57%
  Total Cell Count: 232 and 137

## N[C@@]1(C(=O)O)CO[C@H]2[C@H](C(=O)O)[C@H]21 [LY-379268]
[1]
  Population Apoptotic (%): 85% and 100%
  Population Fragmented Nuclei (%): 20% and 17%
  Population Healthy Nuclei (%): 76% and 79%
  Population Hoechst High Intensity Objects (%): 0%
  Population Membrane Permeable-Phenotype (%): 2% and 8%
  Population Mitochondria Different-Phenotype (%): 1% and 2%
  Population Mitotic Cells (%): 14% and 0%
  Population Normal (%): 99%
  Population Pyknosed Nuclei (%): 3% and 2%
  Population Tubulin-Different-Phenotype (%): 1% and 3%
  Total Cell Count: 211 and 108
[2]
  Population Apoptotic (%): 63% and 80%
  Population Fragmented Nuclei (%): 30% and 19%
  Population Healthy Nuclei (%): 61% and 77%
  Population Hoechst High Intensity Objects (%): 0% and 1%
  Population Membrane Permeable-Phenotype (%): 8% and 4%
  Population Mitochondria Different-Phenotype (%): 2% and 1%
  Population Mitotic Cells (%): 36% and 20%
  Population Normal (%): 99% and 98%
  Population Pyknosed Nuclei (%): 7% and 3%
  Population Tubulin-Different-Phenotype (%): 3% and 1%
  Total Cell Count: 264 and 143
[3]
  Population Apoptotic (%): 88% and 100%
  Population Fragmented Nuclei (%): 20% and 11%
  Population Healthy Nuclei (%): 71% and 79%
  Population Hoechst High Intensity Objects (%): 1% and 0%
  Population Mitochondria Different-Phenotype (%): 1% and 2%
  Population Mitotic Cells (%): 11% and 0%
  Population Normal (%): 98% and 100%
  Population Pyknosed Nuclei (%): 7% and 9%
  Population Tubulin-Different-Phenotype (%): 1% and 6%
  Total Cell Count: 245 and 133
[4]
  Population Apoptotic (%): 81% and 90%
  Population Fragmented Nuclei (%): 25% and 16%
  Population Healthy Nuclei (%): 66% and 77%
  Population Hoechst High Intensity Objects (%): 1%
  Population Membrane Permeable-Phenotype (%): 8% and 4%
  Population Mitochondria Different-Phenotype (%): 1% and 4%
  Population Mitotic Cells (%): 18% and 10%
  Population Normal (%): 98%
  Population Pyknosed Nuclei (%): 7% and 6%
  Population Tubulin-Different-Phenotype (%): 2% and 4%
  Total Cell Count: 284 and 165
[5]
  Population Apoptotic (%): 92% and 100%
  Population Fragmented Nuclei (%): 13% and 15%
  Population Healthy Nuclei (%): 79% and 72%
  Population Hoechst High Intensity Objects (%): 1% and 2%
  Population Membrane Permeable-Phenotype (%): 3% and 11%
  Population Mitochondria Different-Phenotype (%): 2% and 5%
  Population Mitotic Cells (%): 7% and 0%
  Population Normal (%): 98% and 97%
  Population Pyknosed Nuclei (%): 7% and 12%
  Population Tubulin-Different-Phenotype (%): 3% and 5%
  Total Cell Count: 348 and 178
[6]
  Population Apoptotic (%): 92% and 90%
  Population Fragmented Nuclei (%): 24% and 11%
  Population Healthy Nuclei (%): 68% and 83%
  Population Hoechst High Intensity Objects (%): 2%
  Population Membrane Permeable-Phenotype (%): 9% and 3%
  Population Mitochondria Different-Phenotype (%): 2%
  Population Mitotic Cells (%): 7% and 9%
  Population Normal (%): 97%
  Population Pyknosed Nuclei (%): 7% and 4%
  Population Tubulin-Different-Phenotype (%): 3%
  Total Cell Count: 383 and 228
